Laboratory results from ChEMBL document CHEMBL3734668, “Evaluation of small molecule SecA inhibitors against methicillin-resistant Staphylococcus aureus” (Bioorg Med Chem, 2015).
In brackets after ≈: the same amount, converted by molar mass. Activity calls are given as the source filed them. The rule behind the calls is not given here.

What was measured:
[1] = molecular target: T1, Protein translocase subunit SecA 1 (Staphylococcus aureus (strain NCTC 8325), UniProt O06446); assay: Inhibition of Staphylococcus aureus ATCC 35556 SecA1 expressed in Escherichia coli BL21-gammaDE3 assessed as reduction in intrinsic ATPase activity incubated for 3 hrs measured by malachite green colorimetric method
T1 sequence (O06446 whole entry): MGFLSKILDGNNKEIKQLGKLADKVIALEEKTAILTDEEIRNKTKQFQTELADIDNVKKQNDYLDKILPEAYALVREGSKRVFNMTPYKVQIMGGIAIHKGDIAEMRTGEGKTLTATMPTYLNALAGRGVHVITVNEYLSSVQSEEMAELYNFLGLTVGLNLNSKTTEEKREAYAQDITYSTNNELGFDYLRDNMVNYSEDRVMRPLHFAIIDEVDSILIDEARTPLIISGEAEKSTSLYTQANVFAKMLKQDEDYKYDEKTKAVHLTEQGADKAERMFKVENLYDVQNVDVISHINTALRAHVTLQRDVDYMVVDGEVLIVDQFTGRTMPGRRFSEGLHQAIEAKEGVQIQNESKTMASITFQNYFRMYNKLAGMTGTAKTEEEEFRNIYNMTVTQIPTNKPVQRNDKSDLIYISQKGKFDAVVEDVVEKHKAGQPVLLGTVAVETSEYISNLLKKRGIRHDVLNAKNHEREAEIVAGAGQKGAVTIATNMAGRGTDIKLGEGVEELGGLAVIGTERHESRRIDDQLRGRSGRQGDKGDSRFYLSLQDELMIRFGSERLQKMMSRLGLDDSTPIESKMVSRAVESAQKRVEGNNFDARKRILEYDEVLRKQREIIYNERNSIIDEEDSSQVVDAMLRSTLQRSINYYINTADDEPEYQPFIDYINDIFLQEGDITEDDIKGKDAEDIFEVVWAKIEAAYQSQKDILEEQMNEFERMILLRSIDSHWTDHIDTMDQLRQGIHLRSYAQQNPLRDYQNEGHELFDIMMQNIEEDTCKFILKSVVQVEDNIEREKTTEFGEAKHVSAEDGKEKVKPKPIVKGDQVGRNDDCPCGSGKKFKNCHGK

[2] = molecular target: T2, Protein translocase subunit SecA 2 (Staphylococcus aureus (strain NCTC 8325), UniProt Q2FUW6); assay: Inhibition of Staphylococcus aureus ATCC 35556 SecA2 expressed in Escherichia coli BL21-gammaDE3 assessed as reduction in intrinsic ATPase activity incubated for 3 hrs measured by malachite green colorimetric method
T2 sequence (Q2FUW6 whole entry): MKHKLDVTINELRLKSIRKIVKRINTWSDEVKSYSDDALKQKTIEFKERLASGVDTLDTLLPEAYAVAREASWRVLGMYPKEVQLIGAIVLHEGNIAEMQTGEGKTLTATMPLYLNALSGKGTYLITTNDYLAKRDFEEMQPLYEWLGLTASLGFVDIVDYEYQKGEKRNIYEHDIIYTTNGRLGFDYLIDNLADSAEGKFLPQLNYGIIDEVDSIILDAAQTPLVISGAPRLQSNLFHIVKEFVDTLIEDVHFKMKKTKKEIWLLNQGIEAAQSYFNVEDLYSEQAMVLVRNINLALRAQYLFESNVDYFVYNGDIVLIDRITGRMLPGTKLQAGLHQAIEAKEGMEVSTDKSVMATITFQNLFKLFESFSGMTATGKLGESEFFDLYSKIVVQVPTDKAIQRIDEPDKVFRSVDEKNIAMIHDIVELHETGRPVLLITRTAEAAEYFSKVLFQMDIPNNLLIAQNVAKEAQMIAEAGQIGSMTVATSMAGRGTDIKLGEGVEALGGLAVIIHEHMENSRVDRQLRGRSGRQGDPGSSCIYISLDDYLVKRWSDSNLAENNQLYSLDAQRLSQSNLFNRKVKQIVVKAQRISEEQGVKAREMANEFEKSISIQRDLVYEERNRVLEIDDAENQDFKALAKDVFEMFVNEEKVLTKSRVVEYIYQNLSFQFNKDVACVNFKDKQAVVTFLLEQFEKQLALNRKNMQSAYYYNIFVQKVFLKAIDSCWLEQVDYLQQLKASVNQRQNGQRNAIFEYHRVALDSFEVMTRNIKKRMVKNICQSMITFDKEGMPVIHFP

[3] = molecular target: T1, Protein translocase subunit SecA 1; assay: Inhibition of Staphylococcus aureus ATCC 35556 SecA1 liposomal ion channel activity in Xenopus laevis oocytes incubated for 3 hrs measured by recording ion current for 1 min; assay type: cell-based
Procedure, shortened: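 Xenopus laevis oocytes injected at animal pole with 50 nl containing 120 ng liposomes, 120 ng SaSecA1, 14 ng proOmpA, 2 mM ATP, 1 mM Mg(OAc)2 plus varying inhibitor. Incubated 3 hr at 23 °C, then ion current recorded continuously 1 min.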

[4] = system: Staphylococcus aureus; assay: Bacteriostatic activity against Staphylococcus aureus ATCC 6538 after 24 hrs; assay type: functional; details: ATCC 6538, 24 h
[5] = system: Staphylococcus aureus; assay: Bacteriostatic activity against Staphylococcus aureus N315 after 24 hrs; assay type: functional; details: N315, 24 h
Procedure, shortened: (§1)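 Broth microdilution MIC per CLSI guidance in LB, 37 °C, shaking 250 rpm, 24 hr; run in triplicate in three separate experiments. MIC taken as lowest inhibitor concentration with no growth. Compounds from DMSO stocks; untreated controls carry equal DMSO.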

[6] = system: Staphylococcus aureus; assay: Bacteriostatic activity against Staphylococcus aureus Mu3 after 24 hrs; assay type: functional; details: Mu3, 24 h; procedure, shortened: as §1
[7] = system: Staphylococcus aureus; assay: Bacteriostatic activity against Staphylococcus aureus Mu50 after 24 hrs; assay type: functional; details: Mu50, 24 h
Procedure, shortened: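 Broth microdilution per CLSI guidelines in LB. Inhibitor added to dilute early-log culture (OD600 ≈ 0.05), 37 °C, 250 rpm, 24 hrs. Run in triplicate in three separate experiments. MIC read as the lowest concentration with no growth.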

[8] = system: Staphylococcus aureus; assay: Bacteriostatic activity against Staphylococcus aureus Newman after 24 hrs; assay type: functional; procedure, shortened: as §1
[9] = system: Staphylococcus aureus; assay: Bacteriostatic activity against wild type Staphylococcus aureus 8325-4; assay type: functional; procedure, shortened: as §1
[10] = system: Staphylococcus aureus; assay: Bacteriostatic activity against NorA deficient Staphylococcus aureus K1758; assay type: functional; procedure, shortened: as §1
[11] = system: Staphylococcus aureus; assay: Bacteriostatic activity against Staphylococcus aureus K2361 overexpressing NorA; assay type: functional; procedure, shortened: as §1
[12] = system: Staphylococcus aureus; assay: Bacteriostatic activity against MepA deficient Staphylococcus aureus K2908; assay type: functional; procedure, shortened: as §1
[13] = system: Staphylococcus aureus; assay: Bacteriostatic activity against Staphylococcus aureus K2068 overexpressing MepA; assay type: functional; procedure, shortened: as §1
[14] = molecular target: T3, Protein translocase subunit SecA 1 (Staphylococcus aureus (strain NCTC 8325)) (UniProt O06446); assay: Binding affinity to SecA1 in Staphylococcus aureus ATCC 6538 whole cell lysate incubated for 1 hr by Streptavidin-based pull down assay
T3 sequence (whole entry): T1 sequence (O06446 whole entry)
Procedure, shortened: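 Lysate precleared on streptavidin magnetic beads (4 °C, 1 hr), then rolled ±400 μM biotinylated probe at 4 °C, 1 hr. Beads washed three times, boiled in SDS buffer; SaSecA1 detected by Western blot using cross-reacting EcSecA antibody.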

[15] = Inhibition of Escherichia coli SecA N68 mutant ATPase activity

In the case of `Oc1ccc2c(c1)Oc1cc(O)ccc1C2C1CCCC1`, the IC50 [1] is reported as 35 µM, the IC50 [2] is reported as 30 µM and the IC50 [3] is reported as 2 µM. It also gave an MIC [4] of 11 µg/mL (≈ 39 µM), an MIC [5] of 14 µg/mL (≈ 49.6 µM) and an MIC [6] of 14 µg/mL (≈ 49.6 µM). It also gave an MIC [7] of 14 µg/mL (≈ 49.6 µM) and an MIC [8] of 7 µg/mL (≈ 24.8 µM).

For `CO[C@H]1/C=C/O[C@@]2(C)Oc3c(C)c(O)c4c(O)c(c(/C=N/N5CCN(C)CC5)c(O)c4c3C2=O)NC(=O)/C(C)=C\C=C\[C@H](C)[C@H](O)[C@@H](C)[C@@H](O)[C@@H](C)[C@H](OC(C)=O)[C@@H]1C` [RIFAMPIN], the MIC [7] was > 1000 µg/mL.

With `O=C([O-])c1c(Cl)c(Cl)c(Cl)c(Cl)c1-c1c2cc(I)c(=O)c(I)c-2oc2c(I)c([O-])c(I)cc12.[Na+].[Na+]` [ROSE BENGAL SODIUM] the MIC [9] was 13 µg/mL, the MIC [10] was 22 µg/mL and the MIC [11] was 35 µg/mL. It also gave an MIC [12] of 11 µg/mL, an MIC [13] of 15 µg/mL and an IC50 [2] of 2 µM. For the same compound, the MIC [5] was 21 µg/mL, the MIC [6] was 59 µg/mL and the MIC [8] was 51 µg/mL.

With `CN[C@@H](CC(C)C)C(=O)N[C@H]1C(=O)N[C@@H](CC(N)=O)C(=O)N[C@H]2C(=O)N[C@H]3C(=O)N[C@H](C(=O)N[C@@H](C(=O)O)c4cc(O)cc(O)c4-c4cc3ccc4O)[C@H](O)c3ccc(c(Cl)c3)Oc3cc2cc(c3O[C@H]2O[C@@H](CO)[C@H](O)[C@@H](O)[C@@H]2O[C@@H]2C[C@@](C)(N)[C@@H](O)[C@@H](C)O2)Oc2ccc(cc2Cl)[C@H]1O` the MIC [7] was 8 µg/mL (≈ 5.52 µM).

In the case of `CC[C@H]1OC(=O)[C@H](C)[C@@H](O[C@H]2C[C@@](C)(OC)[C@@H](O)[C@H](C)O2)[C@H](C)[C@@H](O[C@@H]2O[C@H](C)C[C@H](N(C)C)[C@H]2O)[C@](C)(O)C[C@@H](C)C(=O)[C@H](C)[C@@H](O)[C@]1(C)O` [ERYTHROMYCIN], the MIC [7] is reported as > 1250 µg/mL.

`CN(C)[C@@H]1C(O)=C(C(N)=O)C(=O)[C@@]2(O)C(O)=C3C(=O)c4c(O)cccc4[C@@](C)(O)[C@H]3C[C@@H]12` [TETRACYCLINE] showed an MIC [7] of 63 µg/mL (≈ 142 µM).

`CC1(C)S[C@@H]2[C@H](NC(=O)[C@H](N)c3ccccc3)C(=O)N2[C@H]1C(=O)O` [AMPICILLIN] gave an MIC [7] of 1000 µg/mL (≈ 2860 µM).

For `O=C(CCCC[C@@H]1SC[C@@H]2NC(=O)N[C@@H]21)NCCCCCCC1c2ccc(O)cc2Oc2cc(O)ccc21`, the Activity [14] was “Active” and the IC50 [15] was 90 µM.

With `CCn1cc(C(=O)O)c(=O)c2cc(F)c(N3CCNCC3)cc21` [NORFLOXACIN] the MIC [7] was 250 µg/mL (≈ 783 µM).

`NC[C@H]1O[C@H](O[C@H]2[C@H](O)[C@@H](O[C@H]3O[C@H](CO)[C@@H](O)[C@H](N)[C@H]3O)[C@H](N)C[C@@H]2N)[C@H](O)[C@@H](O)[C@@H]1O` [KANAMYCIN] showed an MIC [7] of 1000 µg/mL (≈ 2060 µM).
